Key:
Mus musculus [1] = test: Toxicity in mouse assessed as effect on platelet population at 200 mg/kg, po dosed once daily for 2 months as 5 days per week schedule; settings: in vivo, 120 h
[2] = Toxicity in Sprague-Dawley rat assessed as induction of histopathological changes in thymus. at 25 to 116 mg/kg, po dosed daily for 4 weeks during chronic 4 week toxicity test; type: organism-based; settings: in vivo, 672 h
Cytochrome P450 2C8 = molecular target: T1, Cytochrome P450 2C8 (Homo sapiens, UniProt P10632); test: Inhibition of CYP2C8 in human liver microsomes; type: ADME
T1 sequence (P10632 whole entry): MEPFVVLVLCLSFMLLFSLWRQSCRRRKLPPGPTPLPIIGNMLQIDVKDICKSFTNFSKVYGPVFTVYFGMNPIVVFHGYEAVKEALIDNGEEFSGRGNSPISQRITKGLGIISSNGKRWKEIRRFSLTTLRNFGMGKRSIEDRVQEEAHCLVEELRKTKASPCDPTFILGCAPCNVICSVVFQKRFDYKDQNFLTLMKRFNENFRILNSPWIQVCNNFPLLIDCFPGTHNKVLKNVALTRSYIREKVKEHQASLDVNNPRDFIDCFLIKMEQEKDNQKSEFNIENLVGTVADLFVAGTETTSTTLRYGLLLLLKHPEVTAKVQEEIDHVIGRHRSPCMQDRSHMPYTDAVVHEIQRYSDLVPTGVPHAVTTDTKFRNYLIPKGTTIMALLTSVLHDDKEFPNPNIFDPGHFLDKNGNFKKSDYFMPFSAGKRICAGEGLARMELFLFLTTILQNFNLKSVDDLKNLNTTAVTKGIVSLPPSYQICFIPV

[3] = Drug metabolism in rat bile assessed as (2S,3S,4S,5R,6S)-6-[[1-[(1R)-1-benzyl-2-hydroxyethyl]-2-methyl-4-oxo-3-pyridyl]oxy]-3,4,5-trihydroxy-tetrahydropyran-2-carboxylic acid formation at 150 umol/kg, po by LC/TOF/MS/MS analysis; type: ADME, organism-based; settings: in vivo
In short: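 Bile collected from rats after an oral dose of 150 μmol/kg. Metabolites characterised by β-glucuronidase hydrolysis and LC-TOFMS/MS. M2/M1 ratio followed over 8 h.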

[4] = Apparent clearance in Sprague-Dawley rat at 150 umol/kg, po measured up to 1440 mins by LC/MS/MS analysis; type: ADME, organism-based; settings: in vivo, read-out: CL(app) (converted)
[5] = Binding affinity to Cu2+ ion assessed as affinity constant by spectrophotometric titration method
Mus musculus [6] = test: Toxicity in mouse assessed as reduction in lymphocytes counts at 200 mg/kg, po dosed once daily for 2 months as 5 days per week schedule; settings: in vivo, 120 h
[7] = Ratio of drug level in intestine to plasma in rat at 150 umol/kg, po measured within 10 mins by LC-MS/MS analysis; type: ADME, organism-based; settings: intestine and plasma
In short: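 SD rats (half male, half female, n = 6 per group) given a single oral 150 μmol/kg dose. Killed at 10 min, 30 min, 2 h or 6 h; tissues washed in saline, weighed and homogenised in acetonitrile/water 1:9 (125 mg/mL). Tissue levels compared with plasma.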

Rattus norvegicus [8] = test: Iron scavenging activity in 59Fe-ferritin-loaded rat assessed as iron mobilization level at 450 umol/kg, po dosed 1 hr after 59Fe-ferritin injection and measured 24 hrs after 59Fe-ferritin injection by gamma counting method relative to control; type: functional
In short: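 Male SD rats, 300 g, fasted overnight, given about 1 μC 59Fe-ferritin i.v. under isoflurane. Chelator gavaged 1 h later, then rats housed in metabolic cages; food returned 1 h after dosing. Killed 24 h after 59Fe-ferritin. Urine, faeces, liver and gut gamma-counted. 8 rats per condition.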

[9] = Apparent clearance in Sprague-Dawley rat at 75 umol/kg, po measured up to 1440 mins by LC/MS/MS analysis; type: ADME, organism-based; settings: in vivo, read-out: CL(app) (converted)
[10] = Drug level in rat adrenal gland at 150 umol/kg, po measured measured up to 6 hrs by LC-MS/MS analysis; type: ADME, organism-based; settings: in vivo
In short: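 Single oral dose of 150 μmol/kg to SD rats, half male and half female, n=6 per group. Rats decapitated at 10 min, 30 min, 2 h and 6 h. Tissues dissected, saline-washed, weighed and homogenised in acetonitrile/water 1:9 (125 mg/mL). Drug level measured against plasma; mean ± SE.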

[11] = Binding affinity to Co2+ ion assessed as pM value by spectrophotometric titration method
[12] = AUC (0 to infinity) in Sprague-Dawley rat at 75 umol/kg, po measured up to 1440 mins by LC/MS/MS analysis; type: ADME, organism-based; parameters: dose 75 umol/kg, route oral, time infinity; settings: in vivo, 24 h
[13] = Apparent volume of distribution in Sprague-Dawley rat at 150 umol/kg, po measured up to 1440 mins by LC/MS/MS analysis; type: ADME, organism-based; settings: in vivo, 24 h
[14] = Binding affinity to Mg2+ ion assessed as pM value by spectrophotometric titration method
[15] = Apparent volume of distribution in Sprague-Dawley rat at 300 umol/kg, po measured up to 1440 mins by LC/MS/MS analysis; type: ADME, organism-based; settings: in vivo, 24 h
[16] = AUC (0 to infinity) in Sprague-Dawley rat at 300 umol/kg, po measured up to 1440 mins by LC/MS/MS analysis; type: ADME, organism-based; parameters: dose 300 umol/kg, time infinity, route oral; settings: in vivo, 24 h
[17] = Toxicity in Sprague-Dawley rat assessed as induction of histopathological changes in pancreas at 25 to 116 mg/kg, po dosed daily for 4 weeks and measured after additional 4 weeks period in absence of drug; type: organism-based; settings: in vivo, 672 h
[18] = Drug metabolism in rat liver microsomes assessed as oxidative metabolism incubated for 1 hr relative to deferiprone; type: ADME, Microsome
[19] = Cmax in Sprague-Dawley rat at 300 umol/kg, po measured up to 1440 mins by LC/MS/MS analysis; type: ADME, organism-based; parameters: dose 300 umol/kg, route oral; settings: in vivo
Rattus norvegicus [20] = test: Iron scavenging activity in iron-overloaded rat assessed as iron removal efficacy at 150 to 300 umol/kg, po relative to deferiprone; type: functional
In short: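 Male SD rats (300 g), fasted overnight, given about 1 μC 59Fe-ferritin i.v. under isoflurane; chelator by oral gavage 1 h later; doses 75, 150, 300, 600 and 1200 μmol/kg. Rats housed in metabolic cages, food returned 1 h post-dose; killed 24 h after ferritin injection. Urine, faeces, liver and gut gamma-counted. Iron removal expressed as % efficacy.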

[21] = Toxicity in iron-overloaded rat assessed as drug tolerability at 75 to 1200 umol/kg, po; settings: in vivo
[22] = Genotoxicity in Salmonella typhimurium by Ames test; type: toxicity; settings: salmonella enterica subsp. enterica serovar typhimurium
[23] = Cmax in Sprague-Dawley rat at 600 umol/kg, po measured up to 1440 mins by LC/MS/MS analysis; type: ADME, organism-based; parameters: dose 600 umol/kg, route oral; settings: in vivo
[24] = Binding affinity to Mg2+ ion assessed as affinity constant by spectrophotometric titration method

In the case of `Cc1c(O)c(O)cc[n+]1[C@@H](CO)Cc1ccccc1.[Cl-]`, the Activity (Mus musculus [1]) is reported as “Non-Toxic”, the Activity [2] is reported as “Toxic” and the IC50 (Cytochrome P450 2C8) is reported as over 200 µM. The Drug metabolism [3] was “Metabolite_Detected”, the CL/F [4] was 19 mL/min/kg and the K [5] was 8.31 pM. The log K [5] was 10.4, the Activity (Mus musculus [6]) was “Non-Toxic” and the Kp at 10 min [7] was 3.3 to 8.8. The Activity (Rattus norvegicus [8]) was 24.8%, the CL/F [9] was 21.2 mL/min/kg and the Drug uptake [10] was “Not Active”. For the same compound, the pM [11] was 6.17, the AUC [12] was 16400 ng·h/mL and the Vz [13] was 5.29 L/kg. For the same compound, the pM [14] was 7.59, the Vz [15] was 3.72 L/kg and the AUC [16] was 89800 ng·h/mL. The Activity [17] was “Non-Toxic”, the Drug metabolism [18] was “Metabolite_Detected” and the Cmax [19] was 41.9 µg/mL. For the same compound, the “fold change (FC)” value (Rattus norvegicus [20]) was 3.1 - 3.8, the Activity [21] was “Non-Toxic” and the Activity [22] was “Non-Toxic”. It also gave a Cmax [23] of 70 µg/mL and a log K [24] of 9.12.

— ChEMBL document CHEMBL4376902, “CN128: A New Orally Active Hydroxypyridinone Iron Chelator” (J Med Chem, 2020)
